{"source": "ChEMBL document CHEMBL3396947", "about": "“Synthesis and biological evaluation of phosphoramidate prodrugs of two analogues of 2-deoxy-d-ribose-1-phosphate directed to the discovery of two carbasugars as new potential anti-HIV leads” (Bioorg Med Chem, 2015)", "key": {"[1]": {"assay": "(§1) Cytotoxicity against human CEM cells after 72 hrs by coulter counter analysis", "assay_type": "cell-based, CCRF-CEM", "conditions": "human, CEM cells (CCRF-CEM)", "outline": "(§2)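 Tumour cells, (5–7.5) × 10⁴ per well, were grown with graded compound amounts at 37 °C in humidified CO₂. Growth time was 48 h for L1210, 72 h for CEM and 96 h for HeLa. Cells were then counted with a Coulter counter. IC50 was the concentration reducing cell proliferation by 50%.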"}, "[2]": {"tested_on": "Human immunodeficiency virus 1", "assay": "Antiviral activity against HIV1 3B infected in human CEM cells assessed as reduction of virus-induced cytopathogenicity after 4 to 5 days by trypan blue dye exclusion method", "assay_type": "functional, organism-based", "conditions": "Human immunodeficiency virus 1, 3B, CCRF-CEM"}, "[3]": {"tested_on": "Human immunodeficiency virus 2", "assay": "Antiviral activity against HIV2 ROD infected in human CEM cells assessed as reduction of virus-induced cytopathogenicity after 4 to 5 days by trypan blue dye exclusion method", "assay_type": "functional, organism-based", "conditions": "Human immunodeficiency virus 2, ISOLATE ROD, CCRF-CEM"}, "[4]": {"tested_on": "Human immunodeficiency virus 1", "assay": "Antiviral activity against HIV1 NL4.3 infected in human MT4 cells assessed as reduction of virus-induced cytopathogenicity after 4 to 5 days by trypan blue dye exclusion method", "assay_type": "functional, organism-based", "conditions": "Human immunodeficiency virus 1, NL4.3, MT4", "outline": "(§3)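 MT-4 cells (~3 × 10⁵ cells/mL) were infected with 100 CCID50/mL of HIV and cultured with compound dilutions for 4–5 days at 37 °C in humidified CO₂. Viable cells were counted by trypan blue dye exclusion. EC50 was the concentration giving 50% inhibition of the HIV-induced cytopathic effect.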"}, "Human orthopneumovirus": {"tested_on": "Human orthopneumovirus", "assay": "Antiviral activity against Respiratory syncytial virus infected in human HeLa cells at 100 uM", "assay_type": "functional, organism-based"}, "[5]": {"tested_on": "Vesicular stomatitis virus", "assay": "Antiviral activity against Vesicular stomatitis virus infected in human HeLa cells at 100 uM", "assay_type": "functional, organism-based"}, "Human alphaherpesvirus 1": {"tested_on": "Human alphaherpesvirus 1", "assay": "Antiviral activity against HSV1 infected in HEL cells at 100 uM", "assay_type": "functional, organism-based"}, "Human respirovirus 3": {"tested_on": "Human respirovirus 3", "assay": "Antiviral activity against Parainfluenza virus 3 infected in African green monkey Vero cells at 100 uM", "assay_type": "functional, organism-based"}, "Human alphaherpesvirus 2": {"tested_on": "Human alphaherpesvirus 2", "assay": "Antiviral activity against HSV2 infected in HEL cells at 100 uM", "assay_type": "functional, organism-based"}, "Felid alphaherpesvirus 1": {"tested_on": "Felid alphaherpesvirus 1", "assay": "Antiviral activity against Feline herpesvirus infected in CRFK cells at 100 uM", "assay_type": "functional, organism-based"}, "Feline coronavirus": {"tested_on": "Feline coronavirus", "assay": "Antiviral activity against Feline coronavirus infected in CRFK cells at 100 uM", "assay_type": "functional, organism-based"}, "L1210": {"tested_on": "L1210", "assay": "Cytotoxicity against mouse L1210 cells after 48 hrs by coulter counter analysis", "assay_type": "cell-based", "conditions": "L1210, 48 h", "outline": "as §2"}, "Vaccinia virus": {"tested_on": "Vaccinia virus", "assay": "Antiviral activity against Vaccinia virus infected in HEL cells at 100 uM", "assay_type": "functional, organism-based", "conditions": "Orthopoxvirus vaccinia"}, "Coxsackievirus": {"tested_on": "Coxsackievirus", "assay": "Antiviral activity against Coxsackievirus B4 infected in human HeLa cells at 100 uM", "assay_type": "functional, organism-based"}, "HeLa": {"tested_on": "HeLa", "assay": "Cytotoxicity against human HeLa cells after 96 hrs by coulter counter analysis", "assay_type": "cell-based", "outline": "as §2"}, "[6]": {"tested_on": "Mammalian orthoreovirus 1", "assay": "Antiviral activity against Reovirus-1 infected in African green monkey Vero cells at 100 uM", "assay_type": "functional, cell-based"}, "Influenza A virus [7]": {"tested_on": "Influenza A virus", "assay": "Antiviral activity against Influenza A virus H1N1 infected in MDCK cells at 100 uM", "assay_type": "functional, organism-based"}, "Punta Toro virus": {"tested_on": "Punta Toro virus", "assay": "Antiviral activity against Punta Toro virus infected in African green monkey Vero cells at 100 uM", "assay_type": "functional, organism-based"}, "Influenza A virus [8]": {"tested_on": "Influenza A virus", "assay": "Antiviral activity against Influenza A virus H3N2 infected in MDCK cells at 100 uM", "assay_type": "functional, organism-based"}, "CCRF-CEM": {"tested_on": "CCRF-CEM", "assay": "as §1", "assay_type": "cell-based", "conditions": "72 h; for pIC50: Homo sapiens, CCRF-CEM; for CC50: human, ccrf-cem", "outline": "as §2"}, "[9]": {"molecular_target": "Human immunodeficiency virus type 1 reverse transcriptase (Human immunodeficiency virus 1) (UniProt Q72547)", "assay": "Activity at HIV reverse transcriptase"}, "Sindbis virus": {"tested_on": "Sindbis virus", "assay": "Antiviral activity against Sindbis virus infected in African green monkey Vero cells at 100 uM", "assay_type": "functional, organism-based"}, "[10]": {"tested_on": "Human immunodeficiency virus 2", "assay": "Antiviral activity against HIV2 ROD infected in human MT4 cells assessed as reduction of virus-induced cytopathogenicity after 4 to 5 days by trypan blue dye exclusion method", "assay_type": "functional, organism-based", "conditions": "Human immunodeficiency virus 2, ISOLATE ROD", "outline": "as §3"}, "MT4": {"tested_on": "MT4", "assay": "Cytotoxicity against human MT4 cells after 4 to 5 days by trypan blue dye exclusion method", "assay_type": "cell-based"}, "[11]": {"tested_on": "Human immunodeficiency virus 2", "assay": "Antiviral activity against HIV2 ROD infected in human TK-deficient CEM cells assessed as reduction of virus-induced cytopathogenicity after 4 to 5 days by trypan blue dye exclusion method", "assay_type": "functional, organism-based", "conditions": "Human immunodeficiency virus 2, ISOLATE ROD, CCRF-CEM"}, "[12]": {"assay": "Prodrug activation assessed as carboxypeptidase Y (unknown origin)-mediated drug metabolism after 13 hrs by 31P-NMR analysis", "assay_type": "ADME, Homo sapiens", "outline": "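The substrate was dissolved in acetone-d6 and mixed with Trizma buffer (pH 7.6) for the carboxypeptidase Y incubation.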"}}, "note": "pEC50, pIC50: −log10 of the molar value. Active and inactive are the calls of the source. The rule behind the calls is not given here."}
{"smiles": "O=C(OCc1ccccc1)OC[C@H]1CC(O)C[C@@H]1OC(=O)OCc1ccccc1", "note": "(some centres not stated)", "values": [{"measurement": "CC50 at 72 h", "setting": "[1]", "result": 110, "unit": "µM"}, {"measurement": "pEC50", "setting": "[2]", "result": "< 4.30"}, {"measurement": "pEC50", "setting": "[3]", "result": "< 4.30"}]}
{"smiles": "OC[C@H]1[C@H](O)CC[C@@H]1O", "values": [{"measurement": "pEC50", "setting": "[4]", "result": 5.17}, {"measurement": "Activity", "setting": "Human orthopneumovirus", "result": "inactive"}, {"measurement": "Activity", "setting": "[5]", "result": "inactive"}, {"measurement": "Activity", "setting": "Human alphaherpesvirus 1", "result": "inactive"}, {"measurement": "Activity", "setting": "Human respirovirus 3", "result": "inactive"}, {"measurement": "Activity", "setting": "Human alphaherpesvirus 2", "result": "inactive"}, {"measurement": "Activity", "setting": "Felid alphaherpesvirus 1", "result": "inactive"}, {"measurement": "Activity", "setting": "Feline coronavirus", "result": "inactive"}, {"measurement": "pIC50", "setting": "L1210", "result": 4.26}, {"measurement": "Activity", "setting": "Vaccinia virus", "result": "inactive"}, {"measurement": "Activity", "setting": "Coxsackievirus", "result": "inactive"}, {"measurement": "pIC50", "setting": "HeLa", "result": 3.76}, {"measurement": "Activity", "setting": "[6]", "result": "inactive"}, {"measurement": "Activity", "setting": "Influenza A virus [7]", "result": "inactive"}, {"measurement": "Activity", "setting": "Punta Toro virus", "result": "inactive"}, {"measurement": "Activity", "setting": "Influenza A virus [8]", "result": "inactive"}, {"measurement": "pIC50", "setting": "CCRF-CEM", "result": "≤ 3.60"}, {"measurement": "CC50", "setting": "CCRF-CEM", "result": "> 250", "unit": "µM"}, {"measurement": "pEC50", "setting": "[2]", "result": 5.42}, {"measurement": "Activity", "setting": "[9]", "result": "inactive"}, {"measurement": "Activity", "setting": "Sindbis virus", "result": "inactive"}, {"measurement": "pEC50", "setting": "[10]", "result": 5.12}, {"measurement": "pEC50", "setting": "[3]", "result": 4.92}, {"measurement": "CC50", "setting": "MT4", "result": 90, "unit": "µM"}]}
{"smiles": "C[C@H](NP(=O)(Oc1cccc2ccccc12)OC1C[C@H](CO)[C@@H](O)C1)C(=O)OC1CCCCC1", "note": "(mixture of isomers)", "values": [{"measurement": "pEC50", "setting": "[11]", "result": 4.30}, {"measurement": "CC50", "setting": "CCRF-CEM", "result": "> 250", "unit": "µM"}, {"measurement": "pEC50", "setting": "[2]", "result": "< 4.30"}, {"measurement": "Stability", "setting": "[12]", "result": "Stable"}, {"measurement": "pEC50", "setting": "[3]", "result": "< 4.30"}]}
{"smiles": "O=C(OCc1ccccc1)OC[C@H]1[C@H](O)CC[C@@H]1OC(=O)OCc1ccccc1", "values": [{"measurement": "CC50 at 72 h", "setting": "[1]", "result": 94, "unit": "µM"}, {"measurement": "pEC50", "setting": "[2]", "result": 5.68}, {"measurement": "Activity", "setting": "[9]", "result": "inactive"}, {"measurement": "pEC50", "setting": "[3]", "result": 5.27}]}
{"smiles": "C[C@H](NP(=O)(Oc1cccc2ccccc12)O[C@@H]1CC[C@H](O)[C@H]1CO)C(=O)OCC(C)(C)C", "note": "(some centres not stated)", "values": [{"measurement": "pEC50", "setting": "[4]", "result": "< 4.30"}, {"measurement": "pIC50", "setting": "L1210", "result": 4.15}, {"measurement": "pIC50", "setting": "HeLa", "result": 4.03}, {"measurement": "pIC50", "setting": "CCRF-CEM", "result": 4.19}, {"measurement": "pEC50", "setting": "[10]", "result": "< 4.30"}, {"measurement": "CC50", "setting": "MT4", "result": 112, "unit": "µM"}]}
{"smiles": "COC(=O)[C@@H](NP(=O)(Oc1ccccc1)OC1C[C@H](CO)[C@@H](O)C1)C(C)C", "note": "(mixture of isomers)", "values": [{"measurement": "pEC50", "setting": "[11]", "result": 3.60}, {"measurement": "CC50", "setting": "CCRF-CEM", "result": "> 250", "unit": "µM"}, {"measurement": "pEC50", "setting": "[2]", "result": "< 3.60"}, {"measurement": "pEC50", "setting": "[3]", "result": "< 3.60"}]}
{"smiles": "OC[C@H]1CC(O)C[C@@H]1O", "note": "(some centres not stated)", "values": [{"measurement": "CC50", "setting": "CCRF-CEM", "result": "> 250", "unit": "µM"}, {"measurement": "pEC50", "setting": "[2]", "result": "< 3.60"}, {"measurement": "pEC50", "setting": "[3]", "result": "< 3.60"}]}
{"smiles": "C[C@H](NP(=O)(Oc1ccccc1)OC1C[C@H](CO)[C@@H](O)C1)C(=O)OC(C)(C)C", "note": "(mixture of isomers)", "values": [{"measurement": "pEC50", "setting": "[11]", "result": 3.60}, {"measurement": "CC50", "setting": "CCRF-CEM", "result": "> 250", "unit": "µM"}, {"measurement": "pEC50", "setting": "[2]", "result": "< 3.60"}, {"measurement": "pEC50", "setting": "[3]", "result": "< 3.60"}]}
{"smiles": "COC(=O)[C@H](C)NP(=O)(Oc1ccccc1)OC1C[C@H](CO)[C@@H](O)C1", "note": "(mixture of isomers)", "values": [{"measurement": "pEC50", "setting": "[11]", "result": 3.60}, {"measurement": "CC50", "setting": "CCRF-CEM", "result": "> 250", "unit": "µM"}, {"measurement": "pEC50", "setting": "[2]", "result": "< 3.60"}, {"measurement": "pEC50", "setting": "[3]", "result": "< 3.60"}]}
{"smiles": "CCCCCOC(=O)[C@H](C)NP(=O)(Oc1ccccc1)O[C@@H]1CC[C@H](O)[C@H]1CO", "note": "(some centres not stated)", "values": [{"measurement": "pEC50", "setting": "[4]", "result": "< 3.60"}, {"measurement": "pIC50", "setting": "L1210", "result": 3.94}, {"measurement": "pIC50", "setting": "HeLa", "result": 3.78}, {"measurement": "pIC50", "setting": "CCRF-CEM", "result": 3.97}, {"measurement": "pEC50", "setting": "[10]", "result": 3.84}, {"measurement": "CC50", "setting": "MT4", "result": "> 250", "unit": "µM"}]}
{"smiles": "C[C@H](NP(=O)(Oc1ccccc1)OC1C[C@H](CO)[C@@H](O)C1)C(=O)OC1CCCCC1", "note": "(mixture of isomers)", "values": [{"measurement": "pEC50", "setting": "[11]", "result": 3.60}, {"measurement": "CC50", "setting": "CCRF-CEM", "result": "> 250", "unit": "µM"}, {"measurement": "pEC50", "setting": "[2]", "result": "< 3.60"}, {"measurement": "pEC50", "setting": "[3]", "result": "< 3.60"}]}
